Source: ChEMBL document CHEMBL3272327, “Hypocholesterolemic activity of 1,3-bis(substituted phenoxy)-2-propanones” (J Med Chem, 1976)

How the values were obtained:
Rattus norvegicus [1] = assay: Hypocholesterolemic activity in rat assessed as serum glycerol level at 10 mg/kg/day administered for 14 days (reference value: 100 +/- 39%); assay type: functional
Rattus norvegicus [2] = assay: Hypocholesterolemic activity in Sprague-Dawley rat assessed as serum cholesterol level at 10 mg/kg/day, po administered via intubation measured on day 4 by Liebermann-Burchard reaction (reference value: 100%); assay type: functional
Rattus norvegicus [3] = assay: Hypocholesterolemic activity in rat assessed as [14C]cholesterol level in stomach at 10 mg/kg/day administered for 1 week measured after 22 hrs on day 7 by scintillation counting analysis (reference value: 8.87 +/- 4.00%); assay type: functional
How it was run: (§1)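 Male rats were dosed orally for 1 week (10 mg/kg/day) or with 1% CMC. On day 7 they received 5 μCi [4-14C]cholesterol orally and were killed after 22 hr. Organs were homogenized (10% in water); 0.1-cc aliquots of homogenate, urine, blood or feces were digested with Protosol. Samples were counted in toluene/Triton X-100 (2:1) scintillant with 0.4% PPO and 0.01% POPOP. Results are % of dose per tissue, N = 6.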

Rattus norvegicus [4] = assay: Hypocholesterolemic activity in [14C]palmitic acid-treated rat assessed as decrease in 14C fatty acid incorporation into phospholipid fraction in liver at 10 mg/kg/day administered for 1 week by scintillation counting analysis; assay type: functional; design: scale not given: the % may be the effect or the level left
Rattus norvegicus [5] = assay: Hypocholesterolemic activity in rat assessed as [14C]cholesterol level in feces at 10 mg/kg/day administered for 1 week measured after 22 hrs on day 7 by scintillation counting analysis (reference value: 15.50 +/- 5.24%); assay type: functional; how it was run: as §1
Rattus norvegicus [6] = assay: Hypocholesterolemic activity in rat assessed as [14C]palmitic acid level in testes at 10 mg/kg/day administered for 1 week measured after 22 hrs on day 7 by scintillation counting analysis (reference value: 0.22 +/- 0.10%); assay type: functional, Testis
How it was run: (§2)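 Male Sprague-Dawley rats on lab chow dosed orally once daily for 1 week at 10 mg/kg/day, suspended in 1% CMC, or given vehicle alone. On day 7, 5 μCi [1-14C]palmitic acid given orally. Killed after 22 hr; organs made into 10% water homogenates. Aliquots of 0.1 cc of homogenate, urine, blood or feces were digested and scintillation counted. Output is % of dose per tissue, N = 6.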

Rattus norvegicus [7] = assay: Effect on protein content in rat liver at 10 mg/kg/day administered for 16 days (reference value: 100 +/- 6%); assay type: ADME, organism-based; settings: in vivo, 384 h
Rattus norvegicus [8] = assay: Effect on food intake in rat at 50 mg/kg/day measured during first week (reference value: 19.1 +/- 1.7 gms); assay type: ADME, organism-based; settings: in vivo
How it was run: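 Male rats dosed orally at 1, 5, 10 or 50 mg/kg/day in 1% CMC. Average food intake in grams per rat per week measured over a 2-week period, first and second weeks reported separately. N = 8, Student's t test against the 1% CMC control.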

Rattus norvegicus [9] = assay: Hypocholesterolemic activity in rat assessed as [14C]cholesterol level in urine at 10 mg/kg/day administered for 1 week measured after 22 hrs on day 7 by scintillation counting analysis (reference value: 0.14 +/- 0.06%); assay type: functional; how it was run: as §1
Rattus norvegicus [10] = assay: Effect on testes weight in rat at 5 mg/kg/day administered for 16 days measured 24 hrs after last drug dosage relative to total body weight (reference value: 1.08 +/- 0.08%); assay type: ADME, organism-based, Testis; settings: in vivo
Rattus norvegicus [11] = assay: Hypocholesterolemic activity in rat assessed as [14C]palmitic acid level in small intestine at 10 mg/kg/day administered for 1 week measured after 22 hrs on day 7 by scintillation counting analysis (reference value: 4.43 +/- 1.43%); assay type: functional; how it was run: as §2
Rattus norvegicus [12] = assay: Effect on body weight in rat at 50 mg/kg/day administered for 16 days measured on day 16 (reference value: 233 +/- 16 gms); assay type: ADME, organism-based; settings: in vivo, 384 h
How it was run: (§3)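 Male Sprague-Dawley rats with chow and water ad libitum. Compound suspended in 1% CMC-water and given orally by intubation needle at 11:00 a.m., 1, 5, 10 or 50 mg/kg/day, for 16 days. Body weight (g) recorded on days 0, 7 and 16. N = 8.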

Rattus norvegicus [13] = assay: Effect on vesicular gland weight in rat at 5 mg/kg/day administered for 16 days measured 24 hrs after last drug dosage relative to total body weight (reference value: 0.10 +/- 0.04%); assay type: ADME, organism-based; settings: in vivo
Rattus norvegicus [14] = assay: Hypocholesterolemic activity in Sprague-Dawley rat assessed as serum cholesterol level at 50 mg/kg/day, po administered via intubation measured on day 10 by Liebermann-Burchard reaction (reference value: 100 +/- 7%); assay type: functional
Rattus norvegicus [15] = assay: Effect on vas deferens and epididymis weight in rat at 50 mg/kg/day administered for 16 days measured 24 hrs after last drug dosage relative to total body weight (reference value: 0.22 +/- 0.04%); assay type: ADME, organism-based; settings: in vivo
Rattus norvegicus [16] = assay: Effect on liver weight in rat at 5 mg/kg/day administered for 16 days measured 24 hrs after last drug dosage relative to total body weight (reference value: 4.22 +/- 0.29%); assay type: ADME, organism-based; settings: in vivo
Rattus norvegicus [17] = assay: Hypocholesterolemic activity in rat assessed as [14C]cholesterol level in small intestine at 10 mg/kg/day administered for 1 week measured after 22 hrs on day 7 by scintillation counting analysis (reference value: 22.09 +/- 5.68%); assay type: functional; how it was run: as §1
Rattus norvegicus [18] = assay: Effect on spleen weight in rat at 50 mg/kg/day administered for 16 days measured 24 hrs after last drug dosage relative to total body weight (reference value: 0.55 +/- 0.12%); assay type: ADME, organism-based; settings: in vivo
Rattus norvegicus [19] = assay: Effect on body weight in rat at 5 mg/kg/day administered for 16 days measured on day 16 (reference value: 233 +/- 16 gms); assay type: ADME, organism-based; settings: in vivo, 384 h; how it was run: as §3
Rattus norvegicus [20] = assay: Effect on liver weight in rat at 10 mg/kg/day administered for 16 days measured 24 hrs after last drug dosage relative to total body weight (reference value: 4.22 to 4.54%); assay type: ADME, organism-based; settings: in vivo
Rattus norvegicus [21] = assay: Effect on liver weight in rat at 1 mg/kg/day administered for 16 days measured 24 hrs after last drug dosage relative to total body weight (reference value: 4.22 +/- 0.29%); assay type: ADME, organism-based; settings: in vivo
Rattus norvegicus [22] = assay: Hypocholesterolemic activity in rat assessed as [14C]cholesterol level in liver at 10 mg/kg/day administered for 1 week measured after 22 hrs on day 7 by scintillation counting analysis (reference value: 19.80 +/- 2.93%); assay type: functional; how it was run: as §1
Rattus norvegicus [23] = assay: Hypocholesterolemic activity in rat assessed as [14C]cholesterol level in large intestine at 10 mg/kg/day administered for 1 week measured after 22 hrs on day 7 by scintillation counting analysis (reference value: 19.12 +/- 5.62%); assay type: functional; how it was run: as §1
Rattus norvegicus [24] = assay: Increase in lipase level in rat serum at 10 mg/kg/day administered for 16 days (reference value: 100 +/- 39%); assay type: functional
How it was run: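 Male Sprague-Dawley rats dosed orally at 10 mg/kg/day in 1% CMC for 16 days. Serum lipase was measured with a commercial serum lipase kit. Expressed as percent of vehicle control, N = 8.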

Rattus norvegicus [25] = assay: Effect on glycogen content in rat liver at 10 mg/kg/day administered for 16 days (reference value: 100 +/- 24%); assay type: ADME, organism-based; settings: in vivo, 384 h
Rattus norvegicus [26] = assay: Hypocholesterolemic activity in rat assessed as [14C]palmitic acid level in vas deferens at 10 mg/kg/day administered for 1 week measured after 22 hrs on day 7 by scintillation counting analysis (reference value: 0.23 +/- 0.05%); assay type: functional; how it was run: as §2
Rattus norvegicus [27] = assay: Effect on testes weight in rat at 10 mg/kg/day administered for 16 days measured 24 hrs after last drug dosage relative to total body weight (reference value: 1.08 to 1.10%); assay type: ADME, organism-based, Testis; settings: in vivo

Cc1ccc(OCC(=O)COc2ccc(C)cc2)cc1
Activity (Rattus norvegicus [1]): 24%
Activity (Rattus norvegicus [2]): 77%
Activity (Rattus norvegicus [3]): 3.36%
Activity (Rattus norvegicus [4]): 16%
Activity (Rattus norvegicus [5]): 22.1%
Activity (Rattus norvegicus [6]): 0.25%
Activity (Rattus norvegicus [7]): 102%
Activity (Rattus norvegicus [8]): 18.9 g
Activity (Rattus norvegicus [9]): 0.94%
Activity (Rattus norvegicus [10]): 1.03%
Activity (Rattus norvegicus [11]): 6.05%
Activity (Rattus norvegicus [12]): 232 g
Activity (Rattus norvegicus [13]): 0.13%
Activity (Rattus norvegicus [14]): 46%
Activity (Rattus norvegicus [15]): 0.25%
Activity (Rattus norvegicus [16]): 4.31%
Activity (Rattus norvegicus [17]): 22.56%
Activity (Rattus norvegicus [18]): 0.4%
Activity (Rattus norvegicus [19]): 241 g
Activity (Rattus norvegicus [20]): 4.65%
Activity (Rattus norvegicus [21]): 4%
Activity (Rattus norvegicus [22]): 22.19%
Activity (Rattus norvegicus [23]): 12.84%
Activity (Rattus norvegicus [24]): 222%
Activity (Rattus norvegicus [25]): 118%
Activity (Rattus norvegicus [26]): 0.5%
Activity (Rattus norvegicus [27]): 1.13%
